Data from PMC11031320 (Cell chemical biology, 2024).
Entries after “also recorded” stand apart in the source; their conditions may differ. Where two headings read alike, the source gives them in different places.

Experiments:
[1] = target: wild-type (WT) HsHsp90 nucleotide-binding domain (NBD) (Homo sapiens, UniProt P07900); assay: FITC-GA competition, wild-type HsHsp90 nucleotide-binding domain
[2] = target: T1, HsHsp90 (Homo sapiens, UniProt P07900); assay: FITC-geldanamycin competitive binding assay
[3] = test system: P. falciparum proteasome; type: biochemical, Plasmodium falciparum
[4] = test system: P. falciparum 3D7; assay: Asexual blood stage parasite inhibition assay; type: cell-based; conditions: Plasmodium falciparum, 3D7, 72 h, read-out: EC50, blood stage P. falciparum 3D7
Outline: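 Ring-stage 3D7 cultures (2% parasitemia, 1% hematocrit) were exposed to test compound at 0–50 μM (0.5% DMSO) for 72 h at 37 °C under 3% O2/5% CO2/92% N2. Controls were DMSO and quinacrine (1 μM). Cells were lysed in saponin/Triton X-100 buffer with 10X SYBR Green I and stained 24 h at RT in the dark. Fluorescence was read at Ex 485/Em 535 and normalized to controls. 2–3 replicates, 2–4 independent experiments.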

[5] = test system: PfHsp90; assay: FITC-geldanamycin competitive binding assay; conditions: ratio of HsHsp90 to PfHsp90 affinity
[6] = target: T2, PfHsp90 (Plasmodium falciparum, UniProt Q8IC05); assay: FITC-geldanamycin competitive binding assay
[7] = test system: HsHsp90 NBD L122I/G125S/A126G and Q23N; assay: FITC-GA competition, other HsHsp90 NBD variants; type: binding, human; conditions: compared to WT HsHsp90 NBD
Outline: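 Fluorescence polarization displacement of 1.0 nM FITC-geldanamycin from each His-tagged human Hsp90 NBD variant (25 nM). Buffer was 20 mM HEPES pH 7.3, KCl, MgCl2, Na2MoO4, DTT, 0.01% NP-40. Test compound was dosed at 0–10 μM with 1% final DMSO. Plates were held overnight at 4 °C in the dark, then read at Ex 480/Em 535. Percent bound was normalized to protein-only and protein-free tracer controls. At least 4 independent determinations.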

[8] = test system: HuH7 cells; assay: HuH7 host cell viability; type: cell-based, human; conditions: at 10 μM
[9] = target: HsHsp90 NBD E25D/K112R (Homo sapiens, UniProt P07900, E25D/K112R); assay: FITC-GA competition, salt bridge double mutant HsHsp90 NBD; type: binding
[10] = test system: P. berghei ANKA; assay: Liver stage parasite load in HuH7 cells; type: cell-based, Plasmodium berghei; conditions: for EC50: Plasmodium berghei, Huh-7, 44 h, read-out: EC50, liver stage P. berghei; for relative P. berghei parasite load in HuH7 cells: at ~30 μM
[11] = target: T2, PfHsp90; conditions: cited from earlier work
[12] = target: T1, HsHsp90; conditions: read-out: Kd of FITC-GA to full-length HsHsp90; cited from earlier work
[13] = test system: 26S proteasome; assay: Native gel in-gel Suc-LLVY-AMC hydrolysis, 26S band; type: cell-based, Plasmodium falciparum
[14] = test system: 20S particles; assay: Native gel in-gel Suc-LLVY-AMC hydrolysis, 20S band after SDS activation; type: cell-based, Plasmodium falciparum
[15] = test system: P. falciparum gametocytes (NF54 peg4-tdTomato); assay: Gametocyte inhibition assay; type: cell-based; conditions: Plasmodium falciparum
[16] = lysate treated with epoxomicin vs DMSO
[17] = NF54, 24 h, read-out: early gametocyte viability
[18] = NF54, 240 h, read-out: late gametocyte viability
[19] = 10 μM, 3 hours, cycloheximide 50 μM co-treatment

For CCOC(=O)NCc1ccc(-n2c(-c3cc(C(C)C)c(O)cc3O)n[nH]c2=S)cc1 [BX-2819], the Ki [1] was 0.019 ± 0.004 µM, the Ki [2] was 0.049 ± 0.0043 µM and the “reaction rate compared to DMSO control” value ([3]; 100 μM BX-2819 with 3 μM purified PfHsp90) was “not different from the DMSO control”. For the same compound, the “Suc-LLVY-AMC hydrolysis in PfHsp90-treated samples” value ([3]; BX-2819 10–100 μM with PfHsp90 3 μM) was “reduced hydrolysis in a dose-dependent manner; also recorded: negated the increased rate”, the EC50 [4] was 0.74 ± 0.034 µM and the “selectivity to PfHsp90 over HsHsp90” value [5] was 2.0 fold. For the same compound, the Ki [6] was 0.024 ± 0.0044 µM, the “displacement of FITC-GA from PfHsp90” value ([6]; BX-2819 10 μM) was “displaces FITC-GA” and the “change in affinity for other HsHsp90 NBD constructs” value [7] was “unaltered”. The “decrease of HuH7 viability” value [8] was no more than 50%, the Ki [9] was 0.013 ± 0.0025 µM and the EC50 [10] was 1.5 ± 0.41 µM. For the same compound, the “relative P. berghei parasite load in HuH7 cells” value [10] was “near zero”.
In the case of CO[C@H]1/C=C\C=C(/C)C(=O)NC2=CC(=O)C(NCCCCCCNC(=S)Nc3ccc(-c4c5ccc(=O)cc-5oc5cc(O)ccc45)c(C(=O)O)c3)=C(C[C@@H](C)C[C@H](OC)[C@H](O)[C@@H](C)/C=C(\C)[C@@H]1OC(N)=O)C2=O [FITC-GA], the Kd ([11]; read-out: Kd of FITC-GA to full-length PfHsp90) is listed as 0.042 µM and the Kd [12] is listed as 0.023 µM.
In the case of CC[C@@H](C)Nc1cc(C(=O)NC2C[C@H]3CC[C@@H](C2)N3c2ccc(C(=O)C3CC3)cn2)c(C)cc1C(N)=O (stereo partly drawn) [XL888], the Ki [1] is reported as 0.068 ± 0.023 µM, the Ki [2] is reported as 0.13 ± 0.03 µM and the EC50 [4] is reported as 0.33 ± 0.11 µM. The “selectivity to PfHsp90 over HsHsp90” value [5] was 4.8 fold, the Ki [6] was 0.027 ± 0.0078 µM and the “change in affinity for other HsHsp90 NBD constructs” value [7] was “no significant differences”. For the same compound, the “decrease of HuH7 viability” value [8] was no more than 50%, the Ki [9] was 0.0096 ± 0.0016 µM and the “improvement in affinity to E25D/K112R double mutant compared to WT HsHsp90 NBD” value [9] was 7 fold. For the same compound, the EC50 [10] was 0.24 ± 0.045 µM and the “relative P. berghei parasite load in HuH7 cells” value [10] was “near zero”.
For CC(C)C[C@H](NC(=O)[C@H](Cc1ccccc1)NC(=O)c1cnccn1)B(O)O [bortezomib], the “Suc-LLVY-AMC hydrolysis in P. falciparum lysate” value ([3]; bortezomib 25 μM, 180 min, compared to DMSO) was “significantly reduced; also recorded: decreased total hydrolysis”.
For CC[C@H](C)[C@H](NC(=O)[C@H]([C@@H](C)CC)N(C)C(C)=O)C(=O)N[C@H](C(=O)N[C@@H](CC(C)C)C(=O)[C@@]1(C)CO1)[C@@H](C)O [epoxomicin], the 26S band [13, 16] was “reduced” and the “activated 20S band” value [14, 16] was “reduced”.
COC1=C2C[C@@H](C)C[C@H](OC)[C@H](O)[C@@H](C)/C=C(\C)[C@H](OC(N)=O)[C@@H](OC)/C=C\C=C(/C)C(=O)NC(=CC1=O)C2=O [geldanamycin] gave a viability at 1 µM [15, 17] of 37%, a viability at 10 µM [15, 17] of 16% and a viability at 1 µM [15, 18] of 71%. For the same compound, the viability at 10 µM [15, 18] was 56%, the “proportion of active 26S proteasomes compared to DMSO control” value [13, 19] was 63% and the “latent 20S particles (after activation) compared to DMSO control” value [14, 19] was 158%.
For COc1ccc2c(c1)[nH]c1c(C)nccc12 [harmine], the affinity [11] is listed as “micromolar”.
